The values below come from ChEMBL document CHEMBL3600374, “Dual inhibitors of the dengue and West Nile virus NS2B-NS3 proteases: Synthesis, biological evaluation and docking studies of novel peptide-hybrids” (Bioorg Med Chem, 2015).

Assay [1] relates to dengue virus type 2. Briefly: Inhibition of DENV serotype 2 NS2B-NS3 protease expressed in Escherichia coli BL21 lambda (DE3) cells using Abz-Nle-Lys-Arg-Arg-Ser-3-(NO2)Tyr as substrate at 50 uM preincubated for 15 mins followed by substrate addition measured for 15 mins by FRET assay relative to control.
Assay [2] is described as follows: Inhibition of DENV serotype 2 NS2B-NS3 protease expressed in Escherichia coli BL21 lambda (DE3) cells using Abz-Nle-Lys-Arg-Arg-Ser-3-(NO2)Tyr as substrate preincubated for 15 mins followed by substrate addition measured for 15 mins by FRET assay. The arrangement: species or system dengue virus type 2. A digest of the protocol:
(§1)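 IC50 by FRET assay at substrate 50 μM; DENV protease at 100 nM, WNV protease at 150 nM. Measured in triplicate.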

The target of assay [3] is Genome polyprotein (West Nile virus) (UniProt P06935). The assay can be described thus: Inhibition of WNV NS2B-NS3 protease expressed in Escherichia coli BL21 lambda (DE3) cells using Abz-Gly-Leu-Lys-Arg-Gly-Gly-3-(NO2)Tyr as substrate at 50 uM preincubated for 15 mins followed by substrate addition measured for 15 mins by FRET assay relative to control.
The target in assay [4] is T1, Genome polyprotein (West Nile virus, UniProt P06935). Briefly: Inhibition of WNV NS2B-NS3 protease expressed in Escherichia coli BL21 lambda (DE3) cells using Abz-Gly-Leu-Lys-Arg-Gly-Gly-3-(NO2)Tyr as substrate preincubated for 15 mins followed by substrate addition measured for 15 mins by FRET assay. A digest of the protocol:
as §1

In assay [5] the target is Prothrombin (Homo sapiens) (UniProt P00734). Briefly: Inhibition of thrombin (unknown origin) using Boc-Val-Pro-Arg-AMC as substrate at 25 uM preincubated for 15 mins followed by substrate addition measured for 10 mins by FRET assay relative to control.
Assay [6] deals with T1, Genome polyprotein. The assay can be described thus: Competitive inhibition of WNV NS2B-NS3 protease expressed in Escherichia coli BL21 lambda (DE3) cells using Abz-Gly-Leu-Lys-Arg-Gly-Gly-3-(NO2)Tyr as substrate preincubated for 15 mins followed by substrate addition measured for 15 mins by Cheng-Prusoff plot analysis. The method, boiled down: (§2)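 WNV protease, FRET read-out. Substrate at 50, 100, 150, 200 μM; inhibitor at 0, 0.5, 1, 2, 3, 4, 5, 6 μM; triplicates repeated three times, 12 outliers of 288 values excluded. Ki taken from the Cheng-Prusoff plot (Y-intercept of IC50 vs substrate) or the Dixon plot (mean of line intersections).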

Assay [7] concerns the target T1, Genome polyprotein. The assay can be described thus: Inhibition of WNV NS2B-NS3 protease expressed in Escherichia coli BL21 lambda (DE3) cells using Abz-Gly-Leu-Lys-Arg-Gly-Gly-3-(NO2)Tyr as substrate preincubated for 15 mins followed by substrate addition measured for 15 mins by Dixon plot analysis. The method, boiled down:
as §2

The target in assay [8] is Genome polyprotein (West Nile virus) (UniProt P06935). The assay can be described thus: Competitive inhibition of WNV NS2B-NS3 protease expressed in Escherichia coli BL21 lambda (DE3) cells using Abz-Gly-Leu-Lys-Arg-Gly-Gly-3-(NO2)Tyr as substrate at 0.5 to 6 uM preincubated for 15 mins followed by substrate addition measured for 15 mins by Cheng-Prusoff plot analysis. A digest of the protocol: as §2

The subject of assay [9] is dengue virus type 2. Briefly: Inhibition of DENV serotype 2 NS2B-NS3 protease expressed in Escherichia coli BL21 lambda (DE3) cells by HPLC-based assay.
Assay [10] relates to dengue virus type 2. The assay can be described thus: Binding affinity to DENV serotype 2 NS2B-NS3 protease expressed in Escherichia coli BL21 lambda (DE3) cells by fluorescence quenching assay in absence of DENV protease inhibitor aprotinin. A digest of the protocol: (§3)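 DENV protease held at 1 μM, aprotinin at 10 μM, inhibitor at 0, 0.5, 1, 2, 5, 10, 20, 30, 40, 48 μM. Read-out is the intrinsic Trp50 fluorescence of the protease, measured with and without aprotinin. Readings with aprotinin corrected for aprotinin's own fluorescence.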

In assay [11] the test system is dengue virus type 2. The assay can be described thus: Binding affinity to DENV serotype 2 NS2B-NS3 protease expressed in Escherichia coli BL21 lambda (DE3) cells at 0.5 to 48 uM by fluorescence quenching assay in presence of DENV protease inhibitor aprotinin. A digest of the protocol:
as §3

Assay [12] can be described thus: Competitive inhibition of DENV serotype 2 NS2B-NS3 protease expressed in Escherichia coli BL21 lambda (DE3) cells using Abz-Nle-Lys-Arg-Arg-Ser-3-(NO2)Tyr as substrate preincubated for 15 mins followed by substrate addition measured for 15 mins by Cheng-Prusoff plot analysis. The arrangement: species or system dengue virus type 2. A digest of the protocol:
(§4)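 DENV serotype 2 protease, FRET read-out. Substrate at 50, 100, 150, 200 μM; inhibitor at 0, 0.25, 0.5, 1, 1.5, 2, 2.5, 3 μM; triplicates, two outliers of 96 values excluded. Ki taken from the Cheng-Prusoff plot (IC50 vs substrate, Y-intercept), the Dixon plot (mean of line intersections), or the Cornish-Bowden plot.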

Assay [13] in a line: Inhibition of DENV serotype 2 NS2B-NS3 protease expressed in Escherichia coli BL21 lambda (DE3) cells using Abz-Nle-Lys-Arg-Arg-Ser-3-(NO2)Tyr as substrate preincubated for 15 mins followed by substrate addition measured for 15 mins by Dixon plot analysis. The arrangement: species or system dengue virus type 2. The method, boiled down:
as §4

Assay [14] concerns dengue virus type 2. The assay can be described thus: Competitive inhibition of DENV serotype 2 NS2B-NS3 protease expressed in Escherichia coli BL21 lambda (DE3) cells using Abz-Nle-Lys-Arg-Arg-Ser-3-(NO2)Tyr as substrate at 0.25 to 3 uM preincubated for 15 mins followed by substrate addition measured for 15 mins by Cornish-Bowden plot analysis. The method, boiled down:
as §4

Activity calls are given as the source filed them. The calls are words filed in the database; no cut-off is given here.

T1 sequence (P06935 1371-1501 limits assumed): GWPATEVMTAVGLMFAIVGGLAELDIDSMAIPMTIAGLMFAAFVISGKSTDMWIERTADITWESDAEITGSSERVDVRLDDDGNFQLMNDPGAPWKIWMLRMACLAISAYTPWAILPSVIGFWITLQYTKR
T1 sequence (P06935 1502-2120 limits assumed): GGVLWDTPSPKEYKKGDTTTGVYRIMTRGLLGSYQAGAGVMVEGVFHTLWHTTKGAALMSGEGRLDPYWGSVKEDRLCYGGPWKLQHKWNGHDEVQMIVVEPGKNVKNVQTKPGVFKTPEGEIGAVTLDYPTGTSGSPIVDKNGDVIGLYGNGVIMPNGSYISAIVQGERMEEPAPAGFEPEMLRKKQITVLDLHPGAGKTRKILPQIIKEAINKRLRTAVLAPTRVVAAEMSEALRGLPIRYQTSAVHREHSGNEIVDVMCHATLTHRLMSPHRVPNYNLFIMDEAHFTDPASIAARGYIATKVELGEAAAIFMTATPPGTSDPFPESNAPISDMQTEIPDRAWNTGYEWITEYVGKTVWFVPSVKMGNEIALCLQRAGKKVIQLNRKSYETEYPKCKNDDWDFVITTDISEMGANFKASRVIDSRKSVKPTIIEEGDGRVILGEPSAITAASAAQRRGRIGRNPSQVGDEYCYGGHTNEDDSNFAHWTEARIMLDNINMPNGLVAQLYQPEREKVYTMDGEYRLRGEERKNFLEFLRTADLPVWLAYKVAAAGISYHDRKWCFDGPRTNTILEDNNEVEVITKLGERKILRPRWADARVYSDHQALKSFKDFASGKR
Genome polyprotein (West Nile virus), sequence (P06935 whole entry): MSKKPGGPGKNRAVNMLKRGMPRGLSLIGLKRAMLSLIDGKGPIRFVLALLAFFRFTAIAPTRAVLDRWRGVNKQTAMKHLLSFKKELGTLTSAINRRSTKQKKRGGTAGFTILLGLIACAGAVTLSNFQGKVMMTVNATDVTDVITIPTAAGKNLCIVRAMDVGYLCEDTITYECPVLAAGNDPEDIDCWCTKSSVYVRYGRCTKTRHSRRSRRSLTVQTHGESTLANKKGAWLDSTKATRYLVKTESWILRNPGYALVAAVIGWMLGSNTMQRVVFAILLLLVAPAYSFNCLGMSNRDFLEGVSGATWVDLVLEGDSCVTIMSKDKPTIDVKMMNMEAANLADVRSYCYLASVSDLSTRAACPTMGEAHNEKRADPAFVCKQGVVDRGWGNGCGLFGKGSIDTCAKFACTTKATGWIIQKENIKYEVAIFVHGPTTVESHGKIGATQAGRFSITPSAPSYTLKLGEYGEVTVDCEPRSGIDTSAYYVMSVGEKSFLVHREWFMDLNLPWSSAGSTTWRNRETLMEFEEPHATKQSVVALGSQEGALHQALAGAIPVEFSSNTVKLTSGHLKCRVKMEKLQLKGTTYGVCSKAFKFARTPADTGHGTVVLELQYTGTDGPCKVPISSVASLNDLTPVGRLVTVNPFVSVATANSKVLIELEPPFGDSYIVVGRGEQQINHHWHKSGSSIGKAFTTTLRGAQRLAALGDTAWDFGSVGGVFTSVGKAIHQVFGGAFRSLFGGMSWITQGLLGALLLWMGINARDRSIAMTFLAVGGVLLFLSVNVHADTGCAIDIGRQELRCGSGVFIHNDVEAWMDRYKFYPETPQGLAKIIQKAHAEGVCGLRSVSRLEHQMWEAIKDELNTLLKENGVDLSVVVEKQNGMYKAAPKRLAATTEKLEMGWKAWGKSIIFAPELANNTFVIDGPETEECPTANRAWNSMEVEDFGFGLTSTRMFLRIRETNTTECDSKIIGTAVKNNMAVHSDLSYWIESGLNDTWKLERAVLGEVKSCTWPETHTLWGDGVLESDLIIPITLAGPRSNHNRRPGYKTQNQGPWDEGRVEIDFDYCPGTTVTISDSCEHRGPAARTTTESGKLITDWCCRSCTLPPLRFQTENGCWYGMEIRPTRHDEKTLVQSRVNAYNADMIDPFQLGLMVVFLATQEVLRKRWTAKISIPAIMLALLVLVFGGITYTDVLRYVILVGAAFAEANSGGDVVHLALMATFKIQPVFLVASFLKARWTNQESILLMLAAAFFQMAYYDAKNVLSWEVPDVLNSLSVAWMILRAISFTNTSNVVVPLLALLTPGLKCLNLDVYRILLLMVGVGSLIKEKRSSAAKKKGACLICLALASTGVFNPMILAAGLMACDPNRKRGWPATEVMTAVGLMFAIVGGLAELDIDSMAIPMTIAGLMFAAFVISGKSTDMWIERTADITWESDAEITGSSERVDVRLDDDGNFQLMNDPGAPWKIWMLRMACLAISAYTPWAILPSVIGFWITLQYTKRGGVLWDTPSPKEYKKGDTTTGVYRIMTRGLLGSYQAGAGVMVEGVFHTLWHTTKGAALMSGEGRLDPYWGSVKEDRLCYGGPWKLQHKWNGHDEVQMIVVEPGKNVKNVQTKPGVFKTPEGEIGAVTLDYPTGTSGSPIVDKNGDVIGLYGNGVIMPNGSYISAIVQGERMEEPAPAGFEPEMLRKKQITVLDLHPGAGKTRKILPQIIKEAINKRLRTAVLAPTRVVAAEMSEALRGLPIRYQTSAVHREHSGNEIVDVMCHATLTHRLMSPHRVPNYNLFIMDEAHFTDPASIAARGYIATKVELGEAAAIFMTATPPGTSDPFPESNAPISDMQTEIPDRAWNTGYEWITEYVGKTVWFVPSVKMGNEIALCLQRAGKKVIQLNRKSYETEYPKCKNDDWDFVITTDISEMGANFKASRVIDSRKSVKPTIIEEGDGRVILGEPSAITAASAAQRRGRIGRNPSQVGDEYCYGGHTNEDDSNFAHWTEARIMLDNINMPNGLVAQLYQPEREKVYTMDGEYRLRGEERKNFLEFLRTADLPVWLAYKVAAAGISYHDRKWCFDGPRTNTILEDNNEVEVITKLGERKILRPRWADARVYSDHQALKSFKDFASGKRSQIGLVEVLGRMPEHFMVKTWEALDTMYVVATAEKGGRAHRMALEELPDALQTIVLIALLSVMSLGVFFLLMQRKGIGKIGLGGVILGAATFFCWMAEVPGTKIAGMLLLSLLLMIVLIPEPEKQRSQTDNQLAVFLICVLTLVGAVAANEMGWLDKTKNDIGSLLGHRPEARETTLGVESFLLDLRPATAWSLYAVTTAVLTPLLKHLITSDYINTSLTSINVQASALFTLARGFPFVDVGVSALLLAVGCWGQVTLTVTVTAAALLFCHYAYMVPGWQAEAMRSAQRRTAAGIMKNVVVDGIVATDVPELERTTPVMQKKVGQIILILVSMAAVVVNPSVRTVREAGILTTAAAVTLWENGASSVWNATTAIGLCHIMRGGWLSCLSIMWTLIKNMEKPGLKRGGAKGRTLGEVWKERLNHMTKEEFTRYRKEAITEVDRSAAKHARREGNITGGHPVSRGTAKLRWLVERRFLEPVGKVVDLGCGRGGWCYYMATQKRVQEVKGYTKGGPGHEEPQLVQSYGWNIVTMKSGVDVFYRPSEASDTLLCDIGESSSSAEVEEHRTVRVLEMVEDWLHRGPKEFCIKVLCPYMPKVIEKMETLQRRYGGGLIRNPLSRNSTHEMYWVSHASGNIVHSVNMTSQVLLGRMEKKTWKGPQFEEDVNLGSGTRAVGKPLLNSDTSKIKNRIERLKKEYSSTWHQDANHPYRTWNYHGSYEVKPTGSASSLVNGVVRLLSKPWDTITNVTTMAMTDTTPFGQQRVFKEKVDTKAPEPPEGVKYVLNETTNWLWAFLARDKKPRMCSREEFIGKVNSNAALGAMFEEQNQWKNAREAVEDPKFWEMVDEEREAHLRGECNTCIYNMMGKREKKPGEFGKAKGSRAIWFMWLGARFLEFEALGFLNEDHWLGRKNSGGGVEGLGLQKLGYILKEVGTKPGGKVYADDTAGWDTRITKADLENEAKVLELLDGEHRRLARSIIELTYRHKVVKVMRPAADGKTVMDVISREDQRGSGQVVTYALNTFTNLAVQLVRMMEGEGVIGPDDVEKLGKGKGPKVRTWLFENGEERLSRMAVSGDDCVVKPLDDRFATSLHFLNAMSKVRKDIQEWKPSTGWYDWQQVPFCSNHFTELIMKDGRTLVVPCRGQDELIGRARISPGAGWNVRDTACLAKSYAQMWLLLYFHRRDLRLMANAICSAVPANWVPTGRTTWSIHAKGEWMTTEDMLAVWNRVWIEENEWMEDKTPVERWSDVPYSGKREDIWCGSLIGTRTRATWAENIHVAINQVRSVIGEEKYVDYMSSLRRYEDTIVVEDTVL

As for `N=C(N)NCCC[C@H](NC(=O)c1ccc(/C=C2\SC(=O)N(CC3CCCCC3)C2=O)cc1)C(=O)N[C@@H](CCCCN)C(=O)N[C@H](C(N)=O)c1ccccc1`, the figures for the inhibition (in the assay with dengue virus type 2 [1]; in assay [3]; in [5]) were 99.3%, 99.6% and 6.9%, respectively. Also, the values for the IC50 (in assay [2]; against Genome polyprotein [4]) were 1050 nM and 750 nM, respectively. Also, the Ki (in general, a dissociation constant, usually derived from enzyme kinetics or from competition with a known ligand) at Genome polyprotein [6] was determined as 1300 nM; on Genome polyprotein [7] it was 820 nM. Also, the inhibition – broadly, the relative decrease from the control value, in per cent – in assay [8] was “Active”.

`C#CCCN1C(=O)S/C(=C\c2ccc(C(=O)O)cc2)C1=O`: the inhibition result with dengue virus type 2 [1] and with dengue virus type 2 [9] was “inactive” each time. Moreover, the inhibition in assay [3] stood at 20.8%.

`CCC(CC)N1C(=O)S/C(=C\c2ccc(C(=O)O)cc2)C1=O`: the results for the inhibition (in the assay on dengue virus type 2 [1]; in [3]) were 11.2% and 40.7%, respectively. For the same molecule, in the assay on dengue virus type 2 [9], the inhibition entry was “inactive”.

With `CC(C)(C)CN1C(=O)S/C(=C\c2ccc(C(=O)O)cc2)C1=O`, the inhibition stood at 13.1% in the assay on dengue virus type 2 [1] and 41.1% in assay [3]. Further, in the assay with dengue virus type 2 [9], the inhibition result was “inactive”.

`O=C(O)c1ccc(/C=C2\SC(=O)N(CC34CC5CC(CC(C5)C3)C4)C2=O)cc1`: the inhibition entry (with dengue virus type 2 [1]; in assay [3]; in the assay on dengue virus type 2 [9]) was “inactive” each time.

On to `O=C(O)c1ccc(/C=C2\SC(=O)N(CC3CCCC3)C2=O)cc1`, for which the inhibition in the assay with dengue virus type 2 [1] turned out to be 15.9%; in assay [3], 32.4%. For the same molecule, the inhibition result in the assay on dengue virus type 2 [9] is “inactive”.

Regarding `CC(C)N1C(=O)S/C(=C\c2ccc(C(=O)O)cc2)C1=O`, the inhibition was 16.3% in the assay with dengue virus type 2 [1] and 34.8% in assay [3]. Moreover, in the assay on dengue virus type 2 [9], the inhibition result was “inactive”.

On to `C#CCCN1C(=O)S/C(=C\c2ccc(C(=O)N[C@@H](CCCNC(=N)N)C(=O)N[C@@H](CCCCN)C(=O)N[C@H](C(N)=O)c3ccccc3)cc2)C1=O`, for which the inhibition with dengue virus type 2 [1] was determined as 99.9%; in assay [3] it was 97.8%; in [5], 13%. Besides, the IC50 – broadly, the concentration that gives 50% inhibition – is 460 nM in assay [2] and 2120 nM against Genome polyprotein [4]. Also, the Activity result in the assay on dengue virus type 2 [10] is “Dose-dependent effect”. For the same molecule, the result with dengue virus type 2 [11] was inactive. Moreover, the Ki in assay [12] was 400 nM; in assay [13], 100 nM. For the same molecule, the inhibition result in the assay with dengue virus type 2 [14] was “Active”.

On to `N=C(N)NCCC[C@H](NC(=O)c1ccc(/C=C2\SC(=O)N(CC3CCC3)C2=O)cc1)C(=O)N[C@@H](CCCCN)C(=O)N[C@H](C(N)=O)c1ccccc1`, for which the inhibition in the assay on dengue virus type 2 [1] stood at 99.7%; in assay [3], 95.9%; in assay [5], 8%. The IC50 worked out at 780 nM in [2] and 1390 nM against Genome polyprotein [4].

On to `C#CCCCN1C(=O)S/C(=C\c2ccc(C(=O)N[C@@H](CCCNC(=N)N)C(=O)N[C@@H](CCCCN)C(=O)N[C@H](C(N)=O)c3ccccc3)cc2)C1=O`, for which the inhibition with dengue virus type 2 [1] was 103%; in assay [3], 105%; in assay [5] it was 10.4%. Moreover, the IC50 was 850 nM in assay [2] and 2750 nM against Genome polyprotein [4].

Turning to `O=C(O)c1ccc(/C=C2\SC(=O)N(CC3CCCCC3)C2=O)cc1`, the figures for the inhibition (with dengue virus type 2 [1]; in assay [3]) were 23% and 35%, respectively. Also, in the assay on dengue virus type 2 [9], the inhibition result was “inactive”.

In the case of `C#CCN1C(=O)S/C(=C\c2ccc(C(=O)N[C@@H](CCCNC(=N)N)C(=O)N[C@@H](CCCCN)C(=O)N[C@H](C(N)=O)c3ccccc3)cc2)C1=O`, the results for the inhibition (in the assay with dengue virus type 2 [1]; in [3]; in assay [5]) were 99.2%, 93.1% and 10.9%, respectively. Besides, the IC50 is 990 nM in [2] and 2360 nM on Genome polyprotein [4].

On to `N=C(N)NCCC[C@H](NC(=O)c1ccc(/C=C2\SC(=O)N(C3CCC3)C2=O)cc1)C(=O)N[C@@H](CCCCN)C(=O)N[C@H](C(N)=O)c1ccccc1`, for which the inhibition turned out to be 100% in the assay on dengue virus type 2 [1], 95.3% in assay [3] and 4.7% in assay [5]. Besides, the IC50 amounted to 620 nM in assay [2] and 1690 nM on Genome polyprotein [4].

For `N=C(N)NCCC[C@H](NC(=O)c1ccc(/C=C2\SC(=O)N(C3CCCCC3)C2=O)cc1)C(=O)N[C@@H](CCCCN)C(=O)N[C@H](C(N)=O)c1ccccc1`, the results for the inhibition (in the assay with dengue virus type 2 [1]; in assay [3]; in assay [5]) were 101%, 98% and 9.5%, respectively. Also, the IC50 was found to be 790 nM in assay [2] and 1710 nM against Genome polyprotein [4].

In the case of `CC(C)(C)CCN1C(=O)S/C(=C\c2ccc(C(=O)N[C@@H](CCCNC(=N)N)C(=O)N[C@@H](CCCCN)C(=O)N[C@H](C(N)=O)c3ccccc3)cc2)C1=O`, the inhibition turned out to be 101% in the assay on dengue virus type 2 [1], 98.9% in assay [3] and 9.7% in assay [5]. In addition, the IC50 in [2] came to 510 nM; against Genome polyprotein [4], 1910 nM.
